Measurements as given in ChEMBL document CHEMBL1122061, “Use of a potential rabbit model for structure--behavioral activity studies of cannabinoids” (1982).

Tests used:
Assay type in all cases: functional
[1] = tested on: Oryctolagus cuniculus; experiment: Number of rabbits convulsed at 2 mg/kg, iv out of 2 rabbits tested
Method in brief: (§1)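 Adult tetrahydrocannabinol-seizure susceptible (THC-SS) rabbits, 2–4 kg, dosed intravenously with cannabinoid in 10% polysorbate 80/90% physiological saline. Presence or absence of behavioral convulsion was recorded within 20 min. Animals were reused for several compounds or doses, with at least 7 days between trials and treatments given in random order. Every rabbit also received 0.05 mg/kg Δ9-THC at least once. Aim was four rabbits per dose.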

[2] = tested on: Oryctolagus cuniculus; experiment: Number of rabbits convulsed at 0.5 mg/kg, iv out of 1 rabbit tested; method in brief: as §1
[3] = tested on: Oryctolagus cuniculus; experiment: Number of rabbits convulsed at 4 mg/kg, iv out of 1 rabbit tested; method in brief: as §1
[4] = tested on: Oryctolagus cuniculus; experiment: Number of rabbits convulsed at 1 mg/kg, iv out of 4 rabbits tested; method in brief: as §1
[5] = tested on: Oryctolagus cuniculus; experiment: Number of rabbits convulsed at 0.25 mg/kg, iv out of 1 rabbits tested; method in brief: as §1
[6] = tested on: Oryctolagus cuniculus; experiment: Number of rabbits convulsed at 1 mg/kg, iv out of 1 rabbits tested; method in brief: as §1
[7] = tested on: Oryctolagus cuniculus; experiment: Number of rabbits convulsed at 0.01 mg/kg, iv out of 4 rabbits tested; method in brief: as §1
[8] = tested on: Oryctolagus cuniculus; experiment: Number of rabbits convulsed at 0.5 mg/kg, iv out of 1 rabbits tested; method in brief: as §1
[9] = tested on: Oryctolagus cuniculus; experiment: Number of rabbits convulsed at 0.05 mg/kg, iv out of 4 rabbits tested; method in brief: as §1
[10] = tested on: Oryctolagus cuniculus; experiment: Number of rabbits convulsed at 0.5 mg/kg, iv out of 4 rabbits tested; method in brief: as §1
[11] = tested on: Oryctolagus cuniculus; experiment: Number of rabbits convulsed at 20 mg/kg, iv out of 3 rabbits tested; method in brief: as §1
[12] = tested on: Oryctolagus cuniculus; experiment: Number of rabbits convulsed at 0.9 mg/kg, iv out of 3 rabbits tested; method in brief: as §1
[13] = tested on: Oryctolagus cuniculus; experiment: Number of rabbits convulsed at 0.005 mg/kg, iv out of 4 rabbits tested; method in brief: as §1
[14] = tested on: Oryctolagus cuniculus; experiment: Number of rabbits convulsed at 0.1 mg/kg, iv out of 4 rabbits tested; method in brief: as §1
[15] = tested on: Oryctolagus cuniculus; experiment: Number of rabbits convulsed at 0.9 mg/kg, iv out of 4 rabbits tested; method in brief: as §1
[16] = tested on: Oryctolagus cuniculus; experiment: Number of rabbits convulsed at 0.1 mg/kg, iv out of 2 rabbits tested; method in brief: as §1
[17] = tested on: Oryctolagus cuniculus; experiment: Number of rabbits convulsed at 0.5 mg/kg, iv out of 3 rabbits tested; method in brief: as §1
[18] = tested on: Oryctolagus cuniculus; experiment: Number of rabbits convulsed at 20 mg/kg, iv out of 2 rabbits tested; method in brief: as §1
[19] = tested on: Oryctolagus cuniculus; experiment: Number of rabbits convulsed at 0.1 mg/kg, iv out of 1 rabbits tested; method in brief: as §1
[20] = tested on: Oryctolagus cuniculus; experiment: Number of rabbits convulsed at 0.9 mg/kg, iv out of 1 rabbits tested; method in brief: as §1
[21] = tested on: Oryctolagus cuniculus; experiment: Number of rabbits convulsed at 5 mg/kg, iv out of 1 rabbit tested; method in brief: as §1
[22] = tested on: Oryctolagus cuniculus; experiment: Number of rabbits convulsed at 10 mg/kg, iv out of 1 rabbit tested; method in brief: as §1
[23] = tested on: Oryctolagus cuniculus; experiment: Number of rabbits convulsed at 1 mg/kg, iv out of 3 rabbits tested; method in brief: as §1
[24] = tested on: Oryctolagus cuniculus; experiment: Number of rabbits convulsed at 0.05 mg/kg, iv out of 3 rabbits tested; method in brief: as §1
[25] = tested on: Oryctolagus cuniculus; experiment: Number of rabbits convulsed at 5 mg/kg, iv out of 1 rabbits tested; method in brief: as §1

With `CCCCCc1cc(O)c2c(c1)OC(C)(C)c1ccc(CO)cc1-2` the “No. of rabbits convulsed” value [1] was 2, the “No. of rabbits convulsed” value [2] was 0 and the “No. of rabbits convulsed” value [3] was 1. The “No. of rabbits convulsed” value [4] was 1.

In the case of `CCCCCc1cc(O)c2c(c1)OC(C)(C)[C@@H]1CC=C(CO)CC21` (stereo partly specified), the “No. of rabbits convulsed” value [5] is reported as 1, the “No. of rabbits convulsed” value [6] is reported as 1 and the “No. of rabbits convulsed” value [7] is reported as 2. For the same molecule, the “No. of rabbits convulsed” value [8] was 1 and the “No. of rabbits convulsed” value [9] was 4.

In the case of `CCCCCc1cc(O)c2c(c1)OC(C)(C)[C@@H]1C[C@H](O)C(C)=CC21` (stereo partly specified), the “No. of rabbits convulsed” value [7] is reported as 2 and the “No. of rabbits convulsed” value [9] is reported as 4.

In the case of `CCCCCc1cc(O)c2c(c1)OC(C)(C)[C@@H]1CC=C(C=O)CC21` (stereo partly specified), the “No. of rabbits convulsed” value [10] is reported as 4, the “No. of rabbits convulsed” value [7] is reported as 0 and the “No. of rabbits convulsed” value [9] is reported as 4.

For `CCCCCc1cc(O)c2c(c1)OC(C)(C)C1=C2CCCC1`, the “No. of rabbits convulsed” value [11] was 1 and the “No. of rabbits convulsed” value [12] was 0.

`CCCCCCC(C)(C)c1cc(O)c2c(c1)OC(C)(C)[C@@H]1CCC(=O)CC21` (stereo partly specified) was tested, and the “No. of rabbits convulsed” value [13] was 3, the “No. of rabbits convulsed” value [14] was 4 and the “No. of rabbits convulsed” value [7] was 4.

In the case of `CCCCCc1cc(O)c2c(c1)OC(C)(C)C1=C2CC(C)CC1` (stereo unspecified), the “No. of rabbits convulsed” value [15] is reported as 4, the “No. of rabbits convulsed” value [16] is reported as 0 and the “No. of rabbits convulsed” value [17] is reported as 2.

For `CCCCCc1cc(O)c2c(c1)OC(C)(C)[C@@H]1C[C@@H](O)C(C)=CC21` (stereo partly specified), the “No. of rabbits convulsed” value [18] was 0, the “No. of rabbits convulsed” value [19] was 0 and the “No. of rabbits convulsed” value [20] was 0.

For `CCCCCc1cc(O)c2c(c1)OC(C)(C)[C@@H]1CC=C(C(=O)O)CC21` (stereo partly specified), the “No. of rabbits convulsed” value [21] was 0, the “No. of rabbits convulsed” value [18] was 2 and the “No. of rabbits convulsed” value [22] was 0. The “No. of rabbits convulsed” value [23] was 0.

With `CCCCCC(C)C(C)c1cc(O)c2c(c1)OC(C)(C)[C@@H]1CC=C(C)CC21` (stereo partly specified) the “No. of rabbits convulsed” value [24] was 3 and the “No. of rabbits convulsed” value [7] was 3.

`CCCCCc1cc(O)c2c(c1)OC(C)(C)[C@@H]1CCC(C)CC21` (stereo partly specified) was tested, and the “No. of rabbits convulsed” value [19] was 1, the “No. of rabbits convulsed” value [25] was 1 and the “No. of rabbits convulsed” value [23] was 3. For the same molecule, the “No. of rabbits convulsed” value [8] was 1 and the “No. of rabbits convulsed” value [9] was 2.
